Measured values reported in ChEMBL document CHEMBL2034859, “Simple, fast and efficient synthesis of β-keto esters from the esters of heteroaryl compounds, its antimicrobial study and cytotoxicity towards various cancer cell lines” (Bioorg Med Chem Lett, 2012).

Assays:
[1] = tested on: HCT-116; assay: Cytotoxicity against human HCT116 cells after 48 hrs by WST-1 assay; assay type: functional, cell-based; settings: HCT-116, 48 h
In short: (§1)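 Cells from ATCC were grown in DMEM with 10% heat-inactivated FBS at 37 °C in 5% CO2. Log-phase cells were seeded at 5 × 10^3 per well and left to recover overnight. They were then exposed to a range of compound concentrations for 48 h, with 0.2% DMSO as the vehicle control. CCK-8 (WST) reagent was added for 2 h and absorbance was measured.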

[2] = tested on: ACHN; assay: Cytotoxicity against human ACHN cells at 3 uM after 48 hrs by WST-1 assay; assay type: functional; in short: as §1
[3] = tested on: MCF-10A; assay: Cytotoxicity against human MCF10A cells at 1 uM after 48 hrs by WST1 assay; assay type: cell-based
[4] = tested on: MCF-10A; assay: Cytotoxicity against human MCF10A cells after 48 hrs by WST1 assay; assay type: cell-based
[5] = tested on: ACHN; assay: Cytotoxicity against human ACHN cells at 0.1 uM after 48 hrs by WST-1 assay; assay type: functional; in short: as §1
[6] = tested on: HCT-116; assay: Cytotoxicity against human HCT116 cells at 10 uM after 48 hrs by WST-1 assay; assay type: functional; in short: as §1
[7] = tested on: HCT-116; assay: Cytotoxicity against human HCT116 cells at 0.03 uM after 48 hrs by WST-1 assay; assay type: functional; in short: as §1
[8] = tested on: ACHN; assay: Cytotoxicity against human ACHN cells after 48 hrs by WST-1 assay; assay type: functional, cell-based; in short: as §1
[9] = tested on: ACHN; assay: Cytotoxicity against human ACHN cells at 1 uM after 48 hrs by WST-1 assay; assay type: functional; in short: as §1
[10] = tested on: MCF-10A; assay: Cytotoxicity against human MCF10A cells at 30 uM after 48 hrs by WST1 assay; assay type: cell-based
[11] = tested on: PANC-1; assay: Cytotoxicity against human PANC1 cells at 0.3 uM after 48 hrs by WST-1 assay; assay type: functional
In short: (§2)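 Cells from ATCC, grown in DMEM with 10% heat-inactivated FBS at 37 °C in humidified 5% CO2. Log-phase cells seeded at 5 × 10^3 cells/well and left to recover overnight, then exposed to varying compound concentrations for 48 h. Controls received medium with 0.2% DMSO vehicle. CCK-8 ([…]) reagent added at 5 µL/well for 2 h, then absorbance read.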

[12] = tested on: MCF-10A; assay: Cytotoxicity against human MCF10A cells at 0.01 uM after 48 hrs by WST1 assay; assay type: cell-based
[13] = tested on: MCF-10A; assay: Cytotoxicity against human MCF10A cells at 0.03 uM after 48 hrs by WST1 assay; assay type: cell-based
[14] = tested on: PANC-1; assay: Cytotoxicity against human PANC1 cells at 0.01 uM after 48 hrs by WST-1 assay; assay type: functional; in short: as §2
[15] = tested on: Calu-1; assay: Cytotoxicity against human Calu1 cells at 30 uM after 48 hrs by WST-1 assay; assay type: functional; in short: as §1
[16] = tested on: HCT-116; assay: Cytotoxicity against human HCT116 cells at 30 uM after 48 hrs by WST-1 assay; assay type: functional; in short: as §1
[17] = tested on: Calu-1; assay: Cytotoxicity against human Calu1 cells at 0.3 uM after 48 hrs by WST-1 assay; assay type: functional; in short: as §1
[18] = tested on: Calu-1; assay: Cytotoxicity against human Calu1 cells at 0.01 uM after 48 hrs by WST-1 assay; assay type: functional; in short: as §1
[19] = tested on: PANC-1; assay: Cytotoxicity against human PANC1 cells at 0.03 uM after 48 hrs by WST-1 assay; assay type: functional; in short: as §2
[20] = tested on: NCI-H460; assay: Cytotoxicity against human NCI-H460 cells at 0.01 uM after 48 hrs by WST-1 assay; assay type: functional; in short: as §2
[21] = tested on: PANC-1; assay: Cytotoxicity against human PANC1 cells at 0.1 uM after 48 hrs by WST-1 assay; assay type: functional; in short: as §2
[22] = tested on: Calu-1; assay: Cytotoxicity against human Calu1 cells at 0.03 uM after 48 hrs by WST-1 assay; assay type: functional; in short: as §1
[23] = tested on: ACHN; assay: Cytotoxicity against human ACHN cells at 0.03 uM after 48 hrs by WST-1 assay; assay type: functional; in short: as §1
[24] = tested on: HCT-116; assay: Cytotoxicity against human HCT116 cells at 0.3 uM after 48 hrs by WST-1 assay; assay type: functional; in short: as §1
[25] = tested on: HCT-116; assay: Cytotoxicity against human HCT116 cells at 3 uM after 48 hrs by WST-1 assay; assay type: functional; in short: as §1
[26] = tested on: NCI-H460; assay: Cytotoxicity against human NCI-H460 cells at 0.03 uM after 48 hrs by WST-1 assay; assay type: functional; in short: as §2
[27] = tested on: Calu-1; assay: Cytotoxicity against human Calu1 cells at 0.1 uM after 48 hrs by WST-1 assay; assay type: functional; in short: as §1
[28] = tested on: PANC-1; assay: Cytotoxicity against human PANC1 cells at 3 uM after 48 hrs by WST-1 assay; assay type: functional; in short: as §2
[29] = tested on: NCI-H460; assay: Cytotoxicity against human NCI-H460 cells at 0.1 uM after 48 hrs by WST-1 assay; assay type: functional; in short: as §2
[30] = tested on: NCI-H460; assay: Cytotoxicity against human NCI-H460 cells after 48 hrs by WST-1 assay; assay type: functional, cell-based; settings: NCI-H460, 48 h; in short: as §2
[31] = tested on: NCI-H460; assay: Cytotoxicity against human NCI-H460 cells at 3 uM after 48 hrs by WST-1 assay; assay type: functional; in short: as §2
[32] = tested on: ACHN; assay: Cytotoxicity against human ACHN cells at 10 uM after 48 hrs by WST-1 assay; assay type: functional; in short: as §1
[33] = tested on: MCF-10A; assay: Cytotoxicity against human MCF10A cells at 0.3 uM after 48 hrs by WST1 assay; assay type: cell-based
[34] = tested on: Calu-1; assay: Cytotoxicity against human Calu1 cells at 1 uM after 48 hrs by WST-1 assay; assay type: functional; in short: as §1
[35] = tested on: Calu-1; assay: Cytotoxicity against human Calu1 cells at 10 uM after 48 hrs by WST-1 assay; assay type: functional; in short: as §1
[36] = tested on: MCF-10A; assay: Cytotoxicity against human MCF10A cells at 10 uM after 48 hrs by WST1 assay; assay type: cell-based
[37] = tested on: ACHN; assay: Cytotoxicity against human ACHN cells at 30 uM after 48 hrs by WST-1 assay; assay type: functional; in short: as §1
[38] = tested on: MCF-10A; assay: Cytotoxicity against human MCF10A cells at 0.1 uM after 48 hrs by WST1 assay; assay type: cell-based
[39] = tested on: PANC-1; assay: Cytotoxicity against human PANC1 cells at 10 uM after 48 hrs by WST-1 assay; assay type: functional; in short: as §2
[40] = tested on: HCT-116; assay: Cytotoxicity against human HCT116 cells at 1 uM after 48 hrs by WST-1 assay; assay type: functional; in short: as §1
[41] = tested on: MCF-10A; assay: Cytotoxicity against human MCF10A cells at 3 uM after 48 hrs by WST1 assay; assay type: cell-based
[42] = tested on: Calu-1; assay: Cytotoxicity against human Calu1 cells at 3 uM after 48 hrs by WST-1 assay; assay type: functional; in short: as §1
[43] = tested on: Calu-1; assay: Cytotoxicity against human Calu1 cells after 48 hrs by WST-1 assay; assay type: functional, cell-based; settings: Calu-1, 48 h; in short: as §1
[44] = tested on: PANC-1; assay: Cytotoxicity against human PANC1 cells at 1 uM after 48 hrs by WST-1 assay; assay type: functional; in short: as §2
[45] = tested on: ACHN; assay: Cytotoxicity against human ACHN cells at 0.01 uM after 48 hrs by WST-1 assay; assay type: functional; in short: as §1
[46] = tested on: HCT-116; assay: Cytotoxicity against human HCT116 cells at 0.1 uM after 48 hrs by WST-1 assay; assay type: functional; in short: as §1
[47] = tested on: ACHN; assay: Cytotoxicity against human ACHN cells at 0.3 uM after 48 hrs by WST-1 assay; assay type: functional; in short: as §1
[48] = tested on: NCI-H460; assay: Cytotoxicity against human NCI-H460 cells at 1 uM after 48 hrs by WST-1 assay; assay type: functional; in short: as §2
[49] = tested on: HCT-116; assay: Cytotoxicity against human HCT116 cells at 0.01 uM after 48 hrs by WST-1 assay; assay type: functional; in short: as §1
[50] = tested on: PANC-1; assay: Cytotoxicity against human PANC1 cells at 30 uM after 48 hrs by WST-1 assay; assay type: functional; in short: as §2
[51] = tested on: NCI-H460; assay: Cytotoxicity against human NCI-H460 cells at 0.3 uM after 48 hrs by WST-1 assay; assay type: functional; in short: as §2
[52] = tested on: NCI-H460; assay: Cytotoxicity against human NCI-H460 cells at 10 uM after 48 hrs by WST-1 assay; assay type: functional; in short: as §2
[53] = tested on: NCI-H460; assay: Cytotoxicity against human NCI-H460 cells at 30 uM after 48 hrs by WST-1 assay; assay type: functional; in short: as §2
[54] = tested on: PANC-1; assay: Cytotoxicity against human PANC1 cells after 48 hrs by WST-1 assay; assay type: functional, cell-based; settings: PANC-1, 48 h; in short: as §2
[55] = tested on: ACHN; assay: Cytotoxicity against human ACHN cells at 1000 nM after 48 hrs by WST-1 assay; assay type: functional; in short: as §1
[56] = tested on: HCT-116; assay: Cytotoxicity against human HCT116 cells at 1000 nM after 48 hrs by WST-1 assay; assay type: functional; in short: as §1
[57] = tested on: NCI-H460; assay: Cytotoxicity against human NCI-H460 cells at 1000 nM after 48 hrs by WST-1 assay; assay type: functional; in short: as §2
[58] = tested on: Calu-1; assay: Cytotoxicity against human Calu1 cells at 1000 nM after 48 hrs by WST-1 assay; assay type: functional; in short: as §1
[59] = tested on: PANC-1; assay: Cytotoxicity against human PANC1 cells at 1000 nM after 48 hrs by WST-1 assay; assay type: functional; in short: as §2

SMILES: CCOC(=O)C(C)C(=O)c1cnccn1 (centres undefined)
- IC50 [1]: 1300 nM
- Activity [2]: 51.6%
- Activity [3]: 6.3%
- IC50 [4]: 21200 nM
- Activity [5]: 19%
- Activity [6]: 90%
- Activity [7]: 18.8%
- IC50 [8]: 3000 nM
- Activity [9]: 46.2%
- Activity [10]: 82.8%
- Activity [11]: 15.9%
- Activity [12]: -15.2%
- Activity [13]: -14.1%
- Activity [14]: 8.3%
- Activity [15]: 99.2%
- Activity [16]: 100%
- Activity [17]: 9.4%
- Activity [18]: 1.5%
- Activity [19]: 10%
- Activity [20]: 3.6%
- Activity [21]: 13.6%
- Activity [22]: 2.9%
- Activity [23]: -28.9%
- Activity [24]: 32.3%
- Activity [25]: 92.2%
- Activity [26]: 6.7%
- Activity [27]: 6.7%
- Activity [28]: 67.8%
- Activity [29]: 14.2%
- IC50 [30]: 3000 nM
- Activity [31]: 55%
- Activity [32]: 67.4%
- Activity [33]: -6.8%
- Activity [34]: 22.8%
- Activity [35]: 85.3%
- Activity [36]: 39.1%
- Activity [37]: 82.3%
- Activity [38]: -9.5%
- Activity [39]: 92.1%
- Activity [40]: 44.8%
- Activity [41]: 24%
- Activity [42]: 60.8%
- IC50 [43]: 2800 nM
- Activity [44]: 29.2%
- Activity [45]: -23.4%
- Activity [46]: 26.9%
- Activity [47]: 27.9%
- Activity [48]: 44.6%
- Activity [49]: 9.4%
- Activity [50]: 100%
- Activity [51]: 38.6%
- Activity [52]: 87%
- Activity [53]: 100%
- IC50 [54]: 2900 nM

SMILES: CN1CC[C@H](c2c(O)cc(O)c3c(=O)cc(-c4ccccc4Cl)oc23)[C@H](O)C1 [ALVOCIDIB]
- Activity [55]: 71%
- Activity [56]: 78%
- Activity [57]: 71%
- Activity [58]: 88%
- Activity [59]: 74%

SMILES: Nc1ccn([C@@H]2O[C@H](CO)[C@@H](O)C2(F)F)c(=O)n1 [GEMCITABINE]
- Activity [55]: 73%
- Activity [56]: 74%
- Activity [57]: 73%
- Activity [58]: 71%
- Activity [59]: 79%
